Rin1-Abl PPI inh: inhibitors of human Rin1-Abl protein interaction; inhibition, % at 7.35 µM; TR-FRET Rin1/Abl binding, biochemical; AID 588664; hit rate 0.4% among 360,000; P00519+Q13671; in the data active means inhibition above about 5%, passing the limit was not always enough
UBC9 SUMO inh: inhibitors of human SUMOylation (UBC9). HTRF SUMOylation assay, SAE1/SAE2 + UBC9, in vitro. inhibition, % at 35 µM. hit rate 0.36% among 290,000; in the data active means inhibition above about 50%, passing the limit was not always enough
Target sequence (P63279 whole entry, looked up): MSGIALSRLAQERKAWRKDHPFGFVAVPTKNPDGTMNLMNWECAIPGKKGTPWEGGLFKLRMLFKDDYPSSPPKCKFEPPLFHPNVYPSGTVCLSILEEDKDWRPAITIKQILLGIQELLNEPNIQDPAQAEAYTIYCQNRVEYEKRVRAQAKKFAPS
RBBP9 inhibitor: human RBBP9 hydrolase inhibition. O75884. recombinant RBBP9, FP-Rh probe fluorescence polarization. inhibition, % at 7.94 µM. hit rate 0.2% among 220,000;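 active means inhibition above the campaign mean of all tested compounds plus 3 SD, cut at about 14% in these data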;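 further: plate controls were DMSO wells with RBBP9 for no effect and wells lacking RBBP9 protein for full effect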
Target sequence (O75884 whole entry, looked up): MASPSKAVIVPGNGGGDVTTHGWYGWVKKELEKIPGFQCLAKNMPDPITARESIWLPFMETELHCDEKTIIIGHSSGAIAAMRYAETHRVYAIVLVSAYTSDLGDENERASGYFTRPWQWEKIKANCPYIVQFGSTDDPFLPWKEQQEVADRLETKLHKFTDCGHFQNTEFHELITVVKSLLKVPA
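System: RBBP9 protein | Quantity: 2.5 µM RBBP9 dispensing solution, before mixing | Reagent: FP-Rh probe, 375 nM dispensing solution | Timing: Enzyme-compound preincubation 30 min, then probe labeling 45 min, 25 °C | Measured by: Fluorescence polarization | Read-out: % inhibition | Replication: One well per compound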
UBC13 polyUb: inhibitors of human UBC13 polyubiquitin chain formation | TR-FRET | inhibition, % at 20 µM | P61088 | AID 485273 | hit rate 0.47% among 330,000; in the data active means inhibition above about 45%, passing the limit was not always enough
ALR inh: inhibitors of human sulfhydryl oxidase ALR. P55789. purified ALR, DTT oxidation, H2O2 HRP-luminol luminescence. inhibition, % (concentration not given with the values). hit rate 3.8% among 290,000;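 active means mean replicate inhibition above about 79%, with every replicate also reaching it, limit read from the data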
Target sequence (P55789 whole entry, looked up): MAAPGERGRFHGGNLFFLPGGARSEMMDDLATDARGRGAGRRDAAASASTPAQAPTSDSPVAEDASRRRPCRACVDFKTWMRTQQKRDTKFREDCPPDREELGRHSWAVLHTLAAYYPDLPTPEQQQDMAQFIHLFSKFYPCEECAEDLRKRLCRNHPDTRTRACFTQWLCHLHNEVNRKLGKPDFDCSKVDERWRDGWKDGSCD
PREPL inhibitor: inhibits the human prolyl oligopeptidase-like enzyme. recombinant PREPL, fluorescence polarization activity-based probe. Q4J6C6. hit rate 0.68% among 320,000. inhibition, % at 5.96 µM; in the data active means inhibition above about 43%;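 further: 0% = enzyme with DMSO and 100% = wells lacking enzyme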
* hit, by the source's call. The list is not random: actives were taken first. Their share in the collection is about 4.3%.

For O=C(Cc1ccc(Cl)cc1)NNC(=S)NC(=O)c1cccs1 the results were Rin1-Abl PPI inh 1.7, UBC9 SUMO inh -49.4, RBBP9 inhibitor -11.9, UBC13 polyUb -10.8, ALR inh 97.8* and PREPL inhibitor 7.1.
Screening CCOC(=O)c1c(CSc2ccccc2)oc2cc(Br)c(O)c(CN(C)C)c12 returned Rin1-Abl PPI inh -2.2, UBC9 SUMO inh 23.2, RBBP9 inhibitor -4.4, UBC13 polyUb -4.5, ALR inh 81.5* and PREPL inhibitor -5.6.
For CCCc1cc(=O)n2nc(N3CCC(C(=O)Nc4cccc(C(C)=O)c4)CC3)sc2n1 the results were Rin1-Abl PPI inh 1.2, UBC9 SUMO inh -12.2, UBC13 polyUb -2.2, ALR inh -0.2 and PREPL inhibitor 9.1.
For C/C(=N\Nc1ccc(C(=O)O)cc1)c1ccc2c(c1)Nc1ccccc1S2 the results were Rin1-Abl PPI inh -5.3, UBC9 SUMO inh 14.7, RBBP9 inhibitor 6.2, UBC13 polyUb -2.0, ALR inh 99.5* and PREPL inhibitor 37.3.
O=C(CCN1C(=O)/C(=C/c2ccc(F)cc2)SC1=S)NCCc1cnc[nH]1 was read as Rin1-Abl PPI inh -3.3, UBC9 SUMO inh 2.6, UBC13 polyUb -11.5, ALR inh 98.0* and PREPL inhibitor -40.5.
`CCN(c1ccccc1)S(=O)(=O)c1ccc2c(c1)N(C(C)=O)CCS2` gave Rin1-Abl PPI inh -1.3, UBC9 SUMO inh 13.5, UBC13 polyUb -2.5, ALR inh -4.7 and PREPL inhibitor 5.1.
`Cc1cn(CCC(=O)Nc2ccc(N3CCOCC3)cc2)c2ccccc12` gave Rin1-Abl PPI inh 0.1, UBC9 SUMO inh -7.2, RBBP9 inhibitor -1.5, UBC13 polyUb 4.7, ALR inh 82.1* and PREPL inhibitor 9.4.
Screening O=C(CC1C(=O)NCCN1C(=O)Nc1ccc(F)cc1F)Nc1cc(Cl)ccc1Cl (centres undefined) returned Rin1-Abl PPI inh 2.5, UBC9 SUMO inh 13.4, RBBP9 inhibitor -6.1, UBC13 polyUb -0.2, ALR inh 0.4 and PREPL inhibitor 11.5.
Screening COc1ccc(-c2oc3cc(O)c(OC)c(O)c3c(=O)c2OC)cc1 returned Rin1-Abl PPI inh -1.3, UBC9 SUMO inh 8.5, UBC13 polyUb -2.1, ALR inh 23.0 and PREPL inhibitor 1.4.
`Cc1cc2cc(CNC(=O)C3CCCC3)ccc2n1C` gave Rin1-Abl PPI inh -24.4, UBC9 SUMO inh 16.4, UBC13 polyUb inconclusive, ALR inh 96.6* and PREPL inhibitor 14.1.
For CC(=O)c1[nH]c(C)c(C(=O)N2CCCC(Nc3ccc(C(C)C)cc3)C2)c1C (centres undefined) the results were Rin1-Abl PPI inh 1.4, UBC9 SUMO inh 1.8 and UBC13 polyUb -9.1.
`COC(=O)CCCCC1SCC2NC(=O)NC21O` (centres undefined) gave Rin1-Abl PPI inh 87.3*, UBC9 SUMO inh 5.1, RBBP9 inhibitor -8.6, UBC13 polyUb -1.9, ALR inh 36.0 and PREPL inhibitor 1.2.
`CCCCCCCCCCCCCCCC(O)C[N+](C)(C)CCO` (centres undefined) gave Rin1-Abl PPI inh -2.0.
For CC1(C)CC(=O)C=C(c2ccc(F)nc2)C1 the results were Rin1-Abl PPI inh 1.0, UBC13 polyUb -12.7, ALR inh 6.1 and PREPL inhibitor 18.7.
O=C(O)COc1ccccc1/C=N/NC(=O)CSc1nnc(SCc2ccc(Cl)cc2)s1 was read as Rin1-Abl PPI inh -1.5, UBC9 SUMO inh 9.2, RBBP9 inhibitor 1.4, UBC13 polyUb -9.7 and PREPL inhibitor -17.2.
For CCn1c(-c2cc(-c3ccc(C)c(C)c3)nc3ccccc23)n[nH]c1=S the results were UBC9 SUMO inh 18.4, RBBP9 inhibitor -9.0, UBC13 polyUb -6.5, ALR inh 40.1 and PREPL inhibitor -10.6.
`O=C(Nc1c(C(=O)O)oc2ccc(Br)cc12)c1ccccc1` gave Rin1-Abl PPI inh 0.2, UBC9 SUMO inh 9.9, RBBP9 inhibitor -14.1, UBC13 polyUb -16.2, ALR inh 95.5* and PREPL inhibitor -7.6.
`O=C(/C=C/c1ccco1)NC(=S)Nc1ccccn1` gave Rin1-Abl PPI inh -3.0, UBC9 SUMO inh 0.8, RBBP9 inhibitor -2.0, UBC13 polyUb -8.5, ALR inh 98.7* and PREPL inhibitor 11.0.
`CCN(c1ccc(NC(=O)COC(=O)c2cccs2)cc1)C(C)C` gave Rin1-Abl PPI inh 3.9, UBC9 SUMO inh -13.4, RBBP9 inhibitor -8.1, UBC13 polyUb -6.0, ALR inh 98.8* and PREPL inhibitor 0.0.
Screening COc1ccc([N+](=O)[O-])cc1-c1[nH]c(-c2ccc(C(=O)O)cc2)nc1-c1ccccc1 returned Rin1-Abl PPI inh -0.5, UBC9 SUMO inh 20.7, UBC13 polyUb -24.5, ALR inh 98.0* and PREPL inhibitor 2.9.
Cc1c(NC(C)C)c(=O)n(-c2ccccc2)n1C was read as Rin1-Abl PPI inh -1.4, UBC13 polyUb -25.6, ALR inh 96.9* and PREPL inhibitor 0.2.
`C[n+]1ccccc1/C=C1\Sc2ccccc2N1CCO` gave Rin1-Abl PPI inh -5.1, UBC9 SUMO inh 0.7, UBC13 polyUb -17.1, ALR inh 69.6 and PREPL inhibitor 15.6.
Oc1ccc(/C=C/c2ccnc3ccccc23)cc1 was read as Rin1-Abl PPI inh -6.7, UBC9 SUMO inh 10.2, RBBP9 inhibitor -0.4, UBC13 polyUb 10.1, ALR inh 13.1 and PREPL inhibitor 1.5.
`Cc1cccc(Nc2ncnc3nc[nH]c23)c1` gave Rin1-Abl PPI inh -0.8, UBC9 SUMO inh 13.1, RBBP9 inhibitor 2.2, UBC13 polyUb 2.5, ALR inh 94.7* and PREPL inhibitor 17.4.
Screening COc1ccccc1NC(=O)COC(=O)CCC(=O)c1cccs1 returned Rin1-Abl PPI inh 1.4 and UBC13 polyUb 1.4.
COc1ccc(NC2CC(=O)N(c3cccc([N+](=O)[O-])c3)C2=O)cc1 (centres undefined) was read as Rin1-Abl PPI inh 2.3, UBC9 SUMO inh 6.5, RBBP9 inhibitor -2.7, UBC13 polyUb 0.9, ALR inh 89.0* and PREPL inhibitor 12.8.
CCOC(=O)Cc1nn(CC)c(=O)c2ccccc12 was read as Rin1-Abl PPI inh 2.6, UBC9 SUMO inh 11.5, RBBP9 inhibitor -2.9, UBC13 polyUb 3.2, ALR inh 0.7 and PREPL inhibitor 3.7.
For O=C(c1ccc(S(=O)(=O)c2ccc(F)cc2)c([N+](=O)[O-])c1)N1CCCCCC1 the results were Rin1-Abl PPI inh 0.8, UBC9 SUMO inh -5.7, RBBP9 inhibitor -1.9, UBC13 polyUb 7.4, ALR inh 96.1* and PREPL inhibitor 2.3.
`Cc1oc2cc(O)ccc2c(=O)c1Oc1ccccc1` gave Rin1-Abl PPI inh 0.1, UBC9 SUMO inh 18.1, RBBP9 inhibitor -3.5, UBC13 polyUb 14.5, ALR inh -1.2 and PREPL inhibitor -3.1.
`O=S(=O)(Nc1ccccc1C(F)(F)F)c1ccc(-c2ccccn2)s1` gave Rin1-Abl PPI inh -0.6, UBC9 SUMO inh 4.3 and ALR inh 2.9.

Assay outcomes as filed in PubChem BioAssay.
